Eleven molecules from ChEMBL document CHEMBL2069237, “3-Hydroxy-3-methylglutaryl flavonol glycosides from Oxytropis falcata” (2012) can be followed below.

Some results are limits rather than exact numbers.

The experiment concerns RAW264.7. Put plainly: Antiinflammatory activity in mouse RAW264.7 cells assessed as inhibition of lipopolysaccharide-induced nitric oxide production at 50 uM pre-incubated for 4 hrs before LPS challenge for 24 hrs by Griess assay. The experiment is classed as functional. An outline of the steps: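 RAW 264.7 murine macrophages grown in DMEM with 10% FBS, 2 mmol/L L-glutamine, penicillin/streptomycin, 37 °C, 5% CO2. Cells (5 × 10^5/mL) preincubated 8 h, given compound at 10 or 50 μM for 4 h, then LPS (final 1 μg/mL) for 24 h. Nitrite in supernatant measured by Griess reagent, absorbance 570 nm, against sodium nitrite standard; expressed as % inhibition.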

Consider `C[C@@H]1O[C@@H](OC[C@H]2O[C@@H](Oc3c(-c4ccc(O)cc4)oc4cc(O[C@@H]5O[C@@H](C)[C@H](O)[C@@H](O)[C@H]5O)cc(O)c4c3=O)[C@H](O)[C@@H](O)[C@@H]2O)[C@H](O)[C@H](O)[C@H]1O`, for which the inhibition at 50 µM was < 5%.
The value for `C[C@@H]1O[C@@H](OC[C@H]2O[C@@H](Oc3c(-c4ccc(O)cc4)oc4cc(O)cc(O)c4c3=O)[C@H](O)[C@@H](O)[C@H]2O)[C@H](O)[C@H](O)[C@H]1O` was < 5%; that for `O=C(/C=C/c1ccccc1)c1ccc(O)cc1O` [2',4'-DIHYDROXYCHALCONE] was 40.1%.
For `CC1O[C@@H](OC[C@H]2O[C@@H](Oc3c(-c4ccc(O)cc4)oc4cc(O)cc(O)c4c3=O)C(O[C@@H]3O[C@H](C)[C@H](O)C(O)C3O)C(O)[C@H]2O)C(O)[C@@H](O)[C@H]1O` (stereo partly specified) [MAURITIANIN], the inhibition at 50 µM was < 5%.
The value for `COc1cc(O)c2c(=O)c(O[C@@H]3O[C@H](COC(=O)C[C@@](C)(O)CC(=O)O)[C@H](O)[C@H](O)[C@H]3O[C@@H]3O[C@@H](C)[C@H](O)[C@@H](O)[C@H]3O)c(-c3ccc(O)cc3)oc2c1` [OXYTROFLAVOSIDE A] was < 5%; that for `COc1cc(O)c2c(=O)c(O[C@@H]3O[C@H](CO)[C@H](O)[C@H](OC(=O)C[C@@](C)(O)CC(=O)O)[C@H]3O[C@@H]3O[C@@H](C)[C@H](O)[C@@H](O)[C@H]3O)c(-c3ccc(O)cc3)oc2c1` [OXYTROFLAVOSIDE B] was < 5%.
To `COc1cc(O)c2c(=O)c(O[C@@H]3O[C@H](CO)[C@H](OC(=O)C[C@@](C)(O)CC(=O)O)[C@H](O)[C@H]3O[C@@H]3O[C@@H](C)[C@H](O)[C@@H](O)[C@H]3O)c(-c3ccc(O)cc3)oc2c1` [OXYTROFLAVOSIDE C] belongs < 5%.
The value for `COc1cc(O)c2c(=O)c(O[C@@H]3O[C@H](COC(=O)C[C@@](C)(O)CC(=O)O)[C@H](O)[C@H](O)[C@H]3O)c(-c3ccc(O)cc3)oc2c1` [OXYTROFLAVOSIDE D] was < 5%; that for `COc1cc(O)c2c(=O)c(O[C@@H]3O[C@H](COC(=O)C[C@@](C)(O)CC(=O)O)[C@H](O)[C@H](O)[C@H]3O)c(-c3ccc(O[C@@H]4O[C@H](CO)[C@@H](O)[C@H](O)[C@H]4O)cc3)oc2c1` [OXYTROFLAVOSIDE E] was < 5%; that for `COc1cc(O)c2c(=O)c(O[C@@H]3O[C@H](CO)[C@H](O)[C@H](O)[C@H]3O[C@@H]3O[C@@H](C)[C@H](O)[C@@H](O)[C@H]3O)c(-c3ccc(O)cc3)oc2c1` [OXYTROFLAVOSIDE F] was < 5%.
Consider `COc1cc(O)c2c(=O)c(O[C@@H]3O[C@H](CO[C@@H]4O[C@@H](C)[C@H](O)[C@@H](O)[C@H]4O)[C@H](O)[C@H](O)[C@H]3O[C@@H]3O[C@@H](C)[C@H](O)[C@@H](O)[C@H]3O)c(-c3ccc(O)cc3)oc2c1` [OXYTROFLAVOSIDE G], for which the inhibition at 50 µM was < 5%.
